For data set [1], the system named is SH-SY5Y. The experiment in a line: Neuroprotective activity in human SH-SY5Y cells assessed as inhibition of CHP and TBHP-induced cell death at 10 uM incubated for 30 mins prior to challenge measured after 3 hrs by MTT assay. The class given is functional, cell-based. The essentials: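 SH-SY5Y human neuroblastoma cells pretreated with compound at 10 µM for 30 min, then exposed to cumene hydroperoxide (CHP) or tert-butyl hydroperoxide (TBHP) at 300 µM for 3 h. Viability read by MTT and expressed relative to untreated control set as 100%. Mean ± SEM, n = 3; ANOVA.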
Background: Tetrazolium dyes change colour on reduction, which living cells bring about.

Data set [2] has as its system SH-SY5Y. The experiment in a line: Neuroprotective activity in human SH-SY5Y cells assessed as inhibition of MPP+-induced cell death after 24 hrs by MTT assay. The data set is classed as functional, cell-based. The essentials:
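SH-SY5Y neuroblastoma cells co-treated with MPP+ (1 mM) and compound (10–30 µM) at the same time for 24 h. MTT read-out, given as percent viability versus control without MPP+. Mean ± SEM, n = 4; ANOVA.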

For data set [3], the system named is SH-SY5Y. In words: Neuroprotective activity in MPP+-stimulated human SH-SY5Y cells assessed as cell survival at 30 uM measured 24 hrs after MPP+-challenge by MTT assay. The class given is functional. The settings on record: read-out: Survival. The essentials:
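SH-SY5Y neuroblastoma cells were co-treated with MPP+ (1 mM) and test compound (10–30 µM) for 24 h, with no pretreatment. Viability was read by MTT assay and given as percent of control without MPP+. Values are mean ± SEM, n = 4, compared by ANOVA.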

Data set [4] in a line: Cytotoxicity against human SH-SY5Y cells assessed as cell viability at 300 uM by MTT assay. The class given is cell-based. To be noted: read-out: Activity. In a few lines: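 SH-SY5Y human neuroblastoma cells were exposed to cumene hydroperoxide (CHP) or tert-butyl hydroperoxide (TBHP) at 300 µM for 3 h. Viability was read by MTT assay and expressed relative to untreated control cultures set as 100%. Values are mean ± SEM, n = 3, compared by ANOVA.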

Calls of active or inactive are those of the source. No cut-off for these calls is given here.

`C=CCc1cc(-c2cc(CCC)ccc2O)ccc1O`: the inhibition entry in data set [1] is “Active”. Besides, the inhibition result in data set [2] is “Dose-dependent effect”. Further, the viability at 30 µM in data set [3] amounted to 83%.

Regarding `C=CCc1cc(-c2cccc(O)c2CC=C)ccc1O`, in data set [1], the inhibition entry is “Active”. In addition, the inhibition result in data set [2] is “Dose-dependent effect”. Also, in data set [3], the viability at 30 µM was 79%.

For the compound `C=CCc1cc(-c2ccc(O)c(CC=C)c2)ccc1O`, the inhibition result in data set [1] is “Active”. For the same compound, the inhibition entry in data set [2] was “Dose-dependent effect”.

Regarding `CC(C)(C)OO` [TERT-BUTYL HYDROPEROXIDE], in data set [4], the viability at 300 µM came to 72%.

Regarding `C=CCc1ccc(O)c(-c2ccc(O)c(CCC)c2)c1`, the inhibition result in data set [1] was “Active”. Further, the inhibition result in data set [2] was “Dose-dependent effect”. Besides, the viability at 30 µM in data set [3] was found to be 87%.

Consider `CCCc1ccc(O)c(-c2ccc(O)c(CCC)c2)c1`, for which, in data set [1], the inhibition result was “Active”. Also, the inhibition entry in data set [2] was “Dose-dependent effect”. Further, in data set [3], the viability at 30 µM came to 91%.

As for `CC(C)(OO)c1ccccc1` [CUMENE HYDROPEROXIDE], in data set [4], the viability at 300 µM was found to be 64%.

On to `C=CCc1ccc(O)c(-c2ccc(O)c(CC=C)c2)c1`, for which the inhibition entry in data set [1] is “Active”. Further, the inhibition result in data set [2] is “Dose-dependent effect”.

Regarding `C#CCc1ccc(O)c(-c2ccc(O)c(CC=C)c2)c1`, the inhibition entry in data set [1] was “Active”. Also, the inhibition entry in data set [2] is “Dose-dependent effect”. The viability at 30 µM in data set [3] is 80%.

For the origin of these results see ChEMBL document CHEMBL1932954, “An expedient synthesis of honokiol and its analogues as potential neuropreventive agents” (Bioorg Med Chem Lett, 2012).
